Screens deposited in PubChem BioAssay by several laboratories.
Hits are enriched below; roughly 4% of the tested compounds scored in any of these assays.
CHO parental Ca: ATP-evoked calcium signal inhibitors, parental CHO, primary screen, counter-screen for OX1R antagonist project, cell-based, fluorescence, Fluo-8 calcium dye; parental CHO-K1, ATP-induced calcium, Fluo-8 fluorescence; inhibition, % at 5.6 µM; 0.63% of 330,000 active; AID 463079, 2010;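 active = inhibition above that plate's mean sample inhibition plus 3 SD, cut at about 26% in these data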;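 also: 0% = ATP-challenged DMSO wells and 100% = DMSO wells without ATP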
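Assay system: untransfected parental CHO cell line. Also added: ATP agonist challenge. Dosing: one dose, 5.6 µM nominal. Measured by: Fluo-8 fluorescence. Read-out: % inhibition. Benchmarks: ATP wells versus no-ATP DMSO wells. Repeats: no replicates.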
TAAR1 antag: human TAAR1 antagonists, primary screen, Fluo-8 calcium fluorescence, CHO RD-HGA16 cells. Trace amine-associated receptor 1 (Homo sapiens), Q96RJ0. antagonist. inhibition, % at 3 µM. 1.5% of 360,000 active. AID 624466, 2012;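 active = inhibition above a per-plate cutoff, the mean inhibition of test compounds on that plate plus 3 SD, cut at about 49% in these data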;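 also: 0% = DMSO plus EC80 beta-PEA response and 100% = DMSO alone without agonist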
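Test system: RD-HGA16 CHO cells with stable hTAAR1 and Gα16 / Probe or stimulus: EC80 β-phenethylamine stimulus / Times: seeding 17-24 h prior, 75-min 37 °C, 30-min RT dye loading / Detection: Fluo-8 calcium-sensitive fluorescence / Read-out basis: % inhibition scaled between DMSO and EC80 PEA controls / Repeats: singlicate, one well per test compound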
NTR1 ag: agonists of human NTR1, primary screen, imaging, U2OS cells, beta-arrestin-GFP, high content; NTR1-U2OS beta-arrestin-GFP spot imaging, agonist mode; activation, % at 20 µM; 0.17% of 330,000 active;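 active = activation at or above 40% of the spot to cytoplasm intensity ratio, with at least 20 cells analyzed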;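 also: 0% = DMSO without peptide and 100% = 100 nM NTR1 peptide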
Target sequence (P30989 whole entry, looked up): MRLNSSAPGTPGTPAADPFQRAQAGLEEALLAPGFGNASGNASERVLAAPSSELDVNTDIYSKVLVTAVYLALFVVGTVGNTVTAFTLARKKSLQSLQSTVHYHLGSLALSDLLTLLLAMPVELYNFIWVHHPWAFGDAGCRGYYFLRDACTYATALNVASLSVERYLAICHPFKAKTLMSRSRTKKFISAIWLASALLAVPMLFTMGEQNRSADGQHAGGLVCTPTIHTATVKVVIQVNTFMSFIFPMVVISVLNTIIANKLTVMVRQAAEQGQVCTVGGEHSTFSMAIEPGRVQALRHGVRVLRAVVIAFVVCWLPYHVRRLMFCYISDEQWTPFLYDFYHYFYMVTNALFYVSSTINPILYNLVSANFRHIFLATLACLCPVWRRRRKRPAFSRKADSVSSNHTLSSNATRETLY
OX1R antag-1: OX1R (HCRTR1) antagonists, primary screen, fluorescence, CHO/OX1R cells, Fluo-8 calcium, orexin A; Orexin/Hypocretin receptor type 1 (Homo sapiens), O43613; Fluo-8 calcium fluorescence; inhibition, % at 5 µM; 0.43% of 330,000 active;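 active = inhibition above its plate's threshold, mean inhibition of all tested compounds on the plate plus 3 SD, cut at about 37% in these data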;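 also: 0% = orexin A challenge wells and 100% = SB-334867-A antagonist wells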
Target sequence (O43613 whole entry, looked up): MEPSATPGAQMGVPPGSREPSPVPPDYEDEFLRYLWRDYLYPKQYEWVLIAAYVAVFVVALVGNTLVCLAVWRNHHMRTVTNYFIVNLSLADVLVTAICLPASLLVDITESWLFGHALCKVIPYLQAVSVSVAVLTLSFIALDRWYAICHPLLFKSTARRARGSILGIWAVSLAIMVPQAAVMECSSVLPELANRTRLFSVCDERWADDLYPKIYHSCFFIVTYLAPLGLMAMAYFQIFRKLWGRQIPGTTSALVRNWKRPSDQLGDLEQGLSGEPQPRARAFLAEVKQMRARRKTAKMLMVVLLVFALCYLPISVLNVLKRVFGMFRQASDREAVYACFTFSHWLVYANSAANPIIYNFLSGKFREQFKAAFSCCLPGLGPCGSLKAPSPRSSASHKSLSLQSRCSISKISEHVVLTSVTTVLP
TAAR1 ag: human TAAR1 agonists, primary screen, Fluo-8 calcium fluorescence, CHO RD-HGA16 cells. Trace amine-associated receptor 1 (Homo sapiens), Q96RJ0. vehicle wells 0%, saturating PEA agonist 100%. activation, % at 3 µM. 0.99% of 360,000 active. AID 624467, 2012;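 active = activation above the mean activation of all test compounds in the run plus 3 SD, cut at about 38% in these data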
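System: CHO-derived RD-HGA16 cells with stable Gα16 and human TAAR1. Times: 17-24 h plating, Fluo-8 75 min 37 °C, 30 min RT. Measured by: calcium-sensitive Fluo-8 signal, excitation 470-495, emission 515-575 nm. Read-out basis: % activation relative to PEA EC100 response. Control set: DMSO and PEA EC100. Repeats: no replicates (n 1).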
OX1R antag-2: antagonists of human orexin 1 receptor (OX1R); inhibition, % at 6.6 µM; AID 485270, 2010; 1.8% of 330,000 active; OX1R-expressing cells, FRET antagonist read-out; Orexin/Hypocretin receptor type 1 (Homo sapiens), O43613; in the data active = inhibition mostly above about 38%, no sharp cut-off; inactive = mostly below about 40%;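 also: 0% = agonist challenge alone and 100% = reference antagonist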
OX1R Ca confirm: OX1R (HCRTR1) antagonists, confirmation, fluorescence, CHO/OX1R cells, Fluo-8 calcium, orexin A | shares compounds with OX1R antag-1 | orexin A calcium Fluo-8 fluorescence | inhibition, % at 5 µM | 38% of 1,100 active; in the data active = inhibition above about 29%;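 also: 0% = agonist challenge alone and 100% = reference antagonist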
CHO Ca counter: ATP-evoked calcium inhibition in parental CHO, counter-screen for OX1R antagonist project, cell-based, fluorescence, CHO-K1, triplicate; AID 492965, 2010; ATP-induced calcium, Fluo-8 fluorescence; 9.3% of 1,100 active; shares compounds with OX1R antag-1; inhibition, % at 5.6 µM;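 active = inhibition above a per-plate limit, the mean inhibition of that plate's test compounds plus 3 SD, cut at about 25% in these data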;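 also: 0% = ATP challenge with DMSO and 100% = DMSO without ATP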
OX1R HTRF confirm: OX1R (HCRTR1) antagonists, confirmation, cell-based, HTRF; OX1R-expressing cells, HTRF antagonist assay; 49% of 1,800 active; shares compounds with OX1R antag-2; AID 492964, 2010; inhibition, % at 6.6 µM; in the data active = inhibition above about 55%;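 also: CHO cells expressing OX1R stimulated with orexin A at about EC80; 0% = agonist challenge alone and 100% = reference antagonist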
CHO-K1 HTRF cnt: signal inhibition in parental CHO-K1 cells, counter-screen for OX1R antagonist project, cell-based, HTRF. shares compounds with OX1R antag-2. HTRF counterscreen. inhibition, % at 6.6 µM. 48% of 1,800 active. AID 493232, 2011; in the data active = inhibition above about 17%;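 also: 0% = agonist challenge with vehicle and 100% = vehicle alone without agonist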
TAAR1 ag conf: human TAAR1 agonists, retest of hits, confirmation, Fluo-8 calcium fluorescence, CHO RD-HGA16 cells | shares compounds with TAAR1 ag | scaled: DMSO 0%, maximal phenethylamine 100% | activation, % at 3 µM | 82% of 2,400 active | AID 651783, 2012;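 active = activation above a cutoff set at the run's mean compound activation plus 3 SD, cut at about 39% in these data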
Ga16 ag counter: nonselective calcium mobilization agonists, CHO-Ga16 cells, counter-screen for hTAAR1 agonist project, cell-based, fluorescence, CHO-Ga16 parental line | Fluo-8 calcium fluorescence; normalized to maximal ATP response, DMSO zero | 50% of 2,400 active | activation, % at 3 µM | shares compounds with TAAR1 ag | AID 651787, 2012;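 active = activation above the run cutoff, the mean activation over all tested wells plus 3 SD, cut at about 12% in these data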;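 also: 0% = DMSO wells and 100% = maximal ATP response on the peak over basal ratio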
TAAR1 desens: TAAR1 desensitization by agonist hits, confirmation, counter-screen for TAAR1 agonist project, cell-based, fluorescence, tachyphylaxis | inhibition, % at 3 µM | 46% of 2,400 active | shares compounds with TAAR1 ag | CHO RD-HGA16 hTAAR1, Fluo-8 calcium, beta-PEA response inhibition;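 active = inhibition above the run cutoff, the mean inhibition of all test compounds plus 3 SD, cut at about 49% in these data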;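 also: beta-PEA stimulus applied at its EC80; loss of beta-PEA calcium signal after compound pretreatment read as receptor desensitization; 0% = DMSO with beta-PEA at EC80 and 100% = DMSO alone without agonist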
Ga16 nonsel ant: inhibition of ATP-evoked calcium response in CHO-Ga16 cells, counter-screen for TAAR1 agonist project, cell-based, fluorescence. CHO-Ga16 ATP-induced calcium, Fluo-8 fluorescence. 39% of 2,400 active. inhibition, % at 3 µM. AID 651952, 2012. shares compounds with TAAR1 ag;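 active = inhibition above the plate's mean compound inhibition plus 3 SD, computed per plate, cut at about 22% in these data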;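 also: 0% = EC80 ATP with DMSO and 100% = DMSO wells without ATP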
Active calls of the source: *; x = no result shown.

SMILES | CHO parental Ca | TAAR1 antag | NTR1 ag | OX1R antag-1 | TAAR1 ag | OX1R antag-2 | OX1R Ca confirm | CHO Ca counter | TAAR1 ag conf | Ga16 ag counter | TAAR1 desens | Ga16 nonsel ant | others
Cc1ccc(NC(=O)c2oc3ccc(S(=O)(=O)N4CCOCC4)cc3c2C)c(C)c1 | -2 | 37 | 4 | -10 | 10 | 23 | x | x | x | x | x | x
O=C(Nc1cc(S(=O)(=O)N2CCOCC2)ccc1N1CCCCC1)c1cc(-c2ccccn2)nc2ccccc12 | -17 | 37 | 0 | -32 | 10 | 11 | x | x | x | x | x | x
Cc1cccn2cc(COc3cccc([N+](=O)[O-])c3)nc12 | -17 | -4 | -2 | -27 | 14 | 42 | x | x | x | x | x | x
CCN(CC)c1ccc(S(=O)(=O)N2CCOCC2)cc1NC(=O)COC(=O)COc1ccccc1C | -1 | 7 | 3 | -11 | -1 | -4 | x | x | x | x | x | x
COC(=O)C1=C(C)N(Cc2ccccc2)C(=S)NC1c1ccc(Br)cc1 (stereo not drawn) | x | -4 | x | x | 1 | x | x | x | x | x | x | x
COC(=O)[C@]12C[C@H](CC(=O)N3CCC(c4ccccc4)CC3)C(=O)N(CCc3ccc(OC)c(OC)c3)C1=C[C@H](C(C)(C)C)O[C@@H]2C | x | -20 | x | x | -1 | x | x | x | x | x | x | x
O=C(Nc1nnc(-c2ccc(Cl)cc2)o1)c1nc2ccccc2s1 | -3 | 29 | 24 | 32 | 92* | -2 | -4 | 4 | 85* | 71* | 50* | 54*
CSc1nn(CCC#N)c(=O)[nH]c1=O | x | -37 | x | x | 6 | x | x | x | x | x | x | x
Cc1nc2c(C)cccn2c1/C(O)=C1\C(=O)C(=O)N(CCN(C)C)C1c1cccs1 (stereo not drawn) | x | -27 | x | x | 0 | x | x | x | x | x | x | x
O=C1NC[C@H](CCCCN2C[C@H](Cc3ccccc3)N(CCC3CCCCC3)C(=O)C2=O)N(CC2CCCCC2)C1=O | x | -3 | x | x | 0 | x | x | x | x | x | x | x
CN(CCc1ccccn1)C(=O)CCC1CCCN(C(=O)c2cccc(N(C)C)c2)C1 (stereo not drawn) | -25 | -26 | -1 | -25 | 1 | 26 | x | x | x | x | x | x
COc1ccc2oc(C(=O)Nc3nc4ccccc4[nH]3)c(C)c2c1 | -6 | 12 | 6 | 31 | 5 | 53* | -2 | -4 | x | x | x | x | OX1R HTRF confirm=28;CHO-K1 HTRF cnt=9
CCOc1ccc(NS(=O)(=O)c2ccc(NC(=S)NC(=O)CC(C)C)cc2)cc1 | -1 | 61* | 27 | 29 | 72* | 9 | 20 | -8 | 70* | 31* | 68* | 39*
COc1ccc(-c2c(C#Cc3ccsc3)c3cc(-c4ccc5[nH]ccc5c4)ccc3n2C)cc1 | 10 | 14 | -1 | 13 | 1 | 7 | x | x | x | x | x | x
COc1ccc(C(=O)NC(=S)NNC(=O)c2cccc(C)c2)cc1 | 24 | 104* | 1 | 36 | 170* | 11 | 31* | 13 | 148* | 122* | 106* | 74*
CC(C)C(NS(=O)(=O)c1cccc2nsnc12)C(=O)N1CCn2c1nc1ccccc12 (stereo not drawn) | -14 | 13 | -1 | 27 | 0 | 134* | 19 | -9 | x | x | x | x | OX1R HTRF confirm=92*;CHO-K1 HTRF cnt=16
Cc1nn(-c2ccc(Cl)cc2)c(Cl)c1/C=C(\C#N)C(N)=O | -1 | 0 | 2 | -10 | 6 | 10 | x | x | x | x | x | x
COc1ccc(C(=O)NNC(=S)NC(=O)c2cccs2)cc1 | 18 | 37 | 0 | 22 | 103* | 19 | 0 | -3 | 67* | 40* | 25 | 26*
Cc1ccc(C)c(Cn2nnc(C(=O)Nc3ccc4c(c3)OCCO4)c2N)c1 | 15 | 67* | 4 | 22 | 102* | 6 | 36* | 20 | 105* | 55* | 63* | 30*
CCn1c(SCC(=O)Nc2cc3oc4ccccc4c3cc2OC)nnc1-c1cccs1 | -25 | -4 | 7 | 50* | 1 | 83* | 49* | -11 | x | x | x | x | OX1R HTRF confirm=89*;CHO-K1 HTRF cnt=6
Cc1ccc2sc3ccc(NC(=O)c4ccccc4Cl)cc3c(=O)c2c1 | -17 | 18 | 6 | 37 | 5 | 71* | 21 | 5 | x | x | x | x | OX1R HTRF confirm=72*;CHO-K1 HTRF cnt=18*
CCCc1nnc(NC(=O)Cn2c(=O)oc3cc(Br)ccc32)s1 | 6 | 63* | 6 | 40 | 121* | -2 | 28 | 11 | 106* | 73* | 75* | 45*
O=C(N(c1ccccc1)c1ccccc1)N(c1ccccc1)c1ccccc1 | -17 | -26 | 8 | -10 | 1 | 8 | x | x | x | x | x | x
O=C(Nc1ccccc1)[C@@H]1CC=C[C@@H]2CCN(Cc3ccc(Cl)c(Cl)c3)C(=O)[C@@H]21 | -27 | 17 | 12 | 66* | 57* | 85* | 56* | -18 | 51* | 12* | 17 | 2 | OX1R HTRF confirm=92*;CHO-K1 HTRF cnt=2
Cc1ccc([C@H]2C[C@]34CN(Cc5ccccc5)S(=O)(=O)[C@H]3C[C@H]2O4)cc1 | x | 1 | x | x | 0 | x | x | x | x | x | x | x
